Results from ChEMBL document CHEMBL5058577, “EUbOPEN Chemogenomics Library 2 (Multiplex)” (2022).

System: Fibroblast
Assay: Multiplex assay against human fibroblast
Assay type: toxicity, cell-based
How it was run: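 Live cells were stained at seeding with Hoechst33342, BioTracker Green Microtubule Cytoskeleton Dye, MitoTracker Red and Annexin V Alexa Fluor 680, then imaged on a CQ1 microscope at 37°C and 5% CO2 after compound addition. CellPathfinder machine-learning gating split cells into Hoechst high-intensity objects or normal cells. Normal cells were split into healthy, pyknosed or fragmented nuclei, and pyknosed cells into mitotic or apoptotic. Tubulin, mitochondrial-mass and membrane-permeability phenotypes are per cents of healthy-nucleus cells.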

[1] = 12 h, 1 µM, compound concentration 1 uM, replicate 1
[2] = 12 h, 1 µM, compound concentration 1 uM, replicate 2
[3] = 12 h, 10 µM, compound concentration 10 uM, replicate 1
[4] = 12 h, 10 µM, compound concentration 10 uM, replicate 2
[5] = 24 h, 1 µM, compound concentration 1 uM, replicate 1
[6] = 24 h, 1 µM, compound concentration 1 uM, replicate 2
[7] = 24 h, 10 µM, compound concentration 10 uM, replicate 1
[8] = 24 h, 10 µM, compound concentration 10 uM, replicate 2
[9] = 48 h, 1 µM, compound concentration 1 uM, replicate 1
[10] = 48 h, 1 µM, compound concentration 1 uM, replicate 2
[11] = 48 h, 10 µM, compound concentration 10 uM, replicate 1
[12] = 48 h, 10 µM, compound concentration 10 uM, replicate 2

CN[C@@H](C)C(=O)N[C@H](C(=O)N1CCC[C@H]1C(=O)Nc1snnc1-c1ccccc1)C1CCCCC1 [GDC-0152]
Population Apoptotic (%) [1]: 70% | Population Fragmented Nuclei (%) [1]: 14% | Population Healthy Nuclei (%) [1]: 68% | Population Hoechst High Intensity Objects (%) [1]: 4% | Population Membrane Permeable-Phenotype (%) [1]: 1% | Population Mitochondria Different-Phenotype (%) [1]: 6% | Population Mitotic Cells (%) [1]: 30% | Population Normal (%) [1]: 95% | Population Pyknosed Nuclei (%) [1]: 16% | Population Tubulin-Different-Phenotype (%) [1]: 38% | Total Cell Count [1]: 127 | Population Apoptotic (%) [2]: 33% | Population Fragmented Nuclei (%) [2]: 16% | Population Healthy Nuclei (%) [2]: 56% | Population Hoechst High Intensity Objects (%) [2]: 6% | Population Membrane Permeable-Phenotype (%) [2]: 6% | Population Mitochondria Different-Phenotype (%) [2]: 9% | Population Mitotic Cells (%) [2]: 66% | Population Normal (%) [2]: 93% | Population Pyknosed Nuclei (%) [2]: 26% | Population Tubulin-Different-Phenotype (%) [2]: 62% | Total Cell Count [2]: 121 | Population Apoptotic (%) [3]: 38% | Population Fragmented Nuclei (%) [3]: 17% | Population Healthy Nuclei (%) [3]: 59% | Population Hoechst High Intensity Objects (%) [3]: 6% | Population Membrane Permeable-Phenotype (%) [3]: 0% | Population Mitochondria Different-Phenotype (%) [3]: 13% | Population Mitotic Cells (%) [3]: 61% | Population Normal (%) [3]: 93% | Population Pyknosed Nuclei (%) [3]: 22% | Population Tubulin-Different-Phenotype (%) [3]: 80% | Total Cell Count [3]: 144 | Population Apoptotic (%) [4]: 24% | Population Fragmented Nuclei (%) [4]: 26% | Population Healthy Nuclei (%) [4]: 34% | Population Hoechst High Intensity Objects (%) [4]: 10% | Population Mitochondria Different-Phenotype (%) [4]: 10% | Population Mitotic Cells (%) [4]: 75% | Population Normal (%) [4]: 90% | Population Pyknosed Nuclei (%) [4]: 39% | Population Tubulin-Different-Phenotype (%) [4]: 65% | Total Cell Count [4]: 150 | Population Apoptotic (%) [5]: 60% | Population Fragmented Nuclei (%) [5]: 20% | Population Healthy Nuclei (%) [5]: 63% | Population Hoechst High Intensity Objects (%) [5]: 2% | Population Membrane Permeable-Phenotype (%) [5]: 1% | Population Mitochondria Different-Phenotype (%) [5]: 1% | Population Mitotic Cells (%) [5]: 40% | Population Normal (%) [5]: 97% | Population Pyknosed Nuclei (%) [5]: 16% | Population Tubulin-Different-Phenotype (%) [5]: 30% | Total Cell Count [5]: 123 | Population Apoptotic (%) [6]: 37% | Population Fragmented Nuclei (%) [6]: 22% | Population Healthy Nuclei (%) [6]: 55% | Population Hoechst High Intensity Objects (%) [6]: 9% | Population Membrane Permeable-Phenotype (%) [6]: 2% | Population Mitochondria Different-Phenotype (%) [6]: 11% | Population Mitotic Cells (%) [6]: 62% | Population Normal (%) [6]: 90% | Population Pyknosed Nuclei (%) [6]: 22% | Population Tubulin-Different-Phenotype (%) [6]: 61% | Total Cell Count [6]: 133 | Population Apoptotic (%) [7]: 67% | Population Fragmented Nuclei (%) [7]: 14% | Population Healthy Nuclei (%) [7]: 58% | Population Hoechst High Intensity Objects (%) [7]: 5% | Population Membrane Permeable-Phenotype (%) [7]: 0% | Population Mitochondria Different-Phenotype (%) [7]: 21% | Population Mitotic Cells (%) [7]: 32% | Population Normal (%) [7]: 94% | Population Pyknosed Nuclei (%) [7]: 26% | Population Tubulin-Different-Phenotype (%) [7]: 83% | Total Cell Count [7]: 135 | Population Apoptotic (%) [8]: 41% | Population Fragmented Nuclei (%) [8]: 33% | Population Healthy Nuclei (%) [8]: 34% | Population Hoechst High Intensity Objects (%) [8]: 8% | Population Membrane Permeable-Phenotype (%) [8]: 16% | Population Mitochondria Different-Phenotype (%) [8]: 22% | Population Mitotic Cells (%) [8]: 58% | Population Normal (%) [8]: 91% | Population Pyknosed Nuclei (%) [8]: 31% | Population Tubulin-Different-Phenotype (%) [8]: 68% | Total Cell Count [8]: 157 | Population Apoptotic (%) [9]: 47% | Population Fragmented Nuclei (%) [9]: 23% | Population Healthy Nuclei (%) [9]: 60% | Population Hoechst High Intensity Objects (%) [9]: 1% | Population Membrane Permeable-Phenotype (%) [9]: 0% | Population Mitochondria Different-Phenotype (%) [9]: 1% | Population Mitotic Cells (%) [9]: 52% | Population Normal (%) [9]: 98% | Population Pyknosed Nuclei (%) [9]: 16% | Population Tubulin-Different-Phenotype (%) [9]: 48% | Total Cell Count [9]: 132 | Population Apoptotic (%) [10]: 57% | Population Fragmented Nuclei (%) [10]: 38% | Population Healthy Nuclei (%) [10]: 44% | Population Hoechst High Intensity Objects (%) [10]: 5% | Population Membrane Permeable-Phenotype (%) [10]: 2% | Population Mitochondria Different-Phenotype (%) [10]: 14% | Population Mitotic Cells (%) [10]: 42% | Population Normal (%) [10]: 94% | Population Pyknosed Nuclei (%) [10]: 17% | Population Tubulin-Different-Phenotype (%) [10]: 67% | Total Cell Count [10]: 159 | Population Apoptotic (%) [11]: 76% | Population Fragmented Nuclei (%) [11]: 23% | Population Healthy Nuclei (%) [11]: 45% | Population Hoechst High Intensity Objects (%) [11]: 6% | Population Membrane Permeable-Phenotype (%) [11]: 0% | Population Mitochondria Different-Phenotype (%) [11]: 22% | Population Mitotic Cells (%) [11]: 23% | Population Normal (%) [11]: 93% | Population Pyknosed Nuclei (%) [11]: 31% | Population Tubulin-Different-Phenotype (%) [11]: 81% | Total Cell Count [11]: 145 | Population Apoptotic (%) [12]: 44% | Population Fragmented Nuclei (%) [12]: 39% | Population Healthy Nuclei (%) [12]: 42% | Population Membrane Permeable-Phenotype (%) [12]: 19% | Population Mitochondria Different-Phenotype (%) [12]: 17% | Population Mitotic Cells (%) [12]: 55% | Population Pyknosed Nuclei (%) [12]: 18% | Population Tubulin-Different-Phenotype (%) [12]: 88% | Total Cell Count [12]: 159
